CCR6 antag: CCR6 (human) receptor antagonism | P51684 | CHO-K1 CCR6 PathHunter beta-arrestin, luminescence, CCL20-stimulated | inhibition, % at 20 µM | hit rate 0.49% among 340,000 | AID 493098;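 active = compounds whose inhibition of the agonist-driven luminescence signal at 20 µM reaches about 50%, limit read from the data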;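 note: cells stimulated with CCL20 at 14 nM final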
APJ agonist: agonists of human APJ apelin receptor. P35414. CHO-K1 APJ PathHunter beta-arrestin, luminescence; 0% DMSO wells, 100% apelin. activation, % at 20 µM. hit rate 0.11% among 330,000. AID 2520;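 active = activation more than six SD over the plate average, tested at 20 µM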
Target sequence (P35414 whole entry, looked up): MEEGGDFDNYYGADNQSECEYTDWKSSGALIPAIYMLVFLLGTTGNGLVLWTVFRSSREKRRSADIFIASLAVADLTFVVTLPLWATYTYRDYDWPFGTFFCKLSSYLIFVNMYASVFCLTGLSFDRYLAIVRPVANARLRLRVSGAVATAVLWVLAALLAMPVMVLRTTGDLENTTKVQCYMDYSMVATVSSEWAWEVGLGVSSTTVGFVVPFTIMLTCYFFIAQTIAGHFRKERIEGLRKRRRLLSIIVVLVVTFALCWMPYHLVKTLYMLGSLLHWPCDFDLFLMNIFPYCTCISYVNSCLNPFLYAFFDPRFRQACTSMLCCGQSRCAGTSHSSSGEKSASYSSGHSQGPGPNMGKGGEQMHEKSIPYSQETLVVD
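Assay system – PathHunter CHO-K1 APJ (AGTRL-1) beta-arrestin reporter cells · Compound – one dose, 20 µM compound, 1% DMSO · Timing – compound 90 min 25 °C, reagent 1 h · Measured by – luminescence from split beta-galactosidase complementation, Galacton Star/Emerald II substrate · Measure – beta-arrestin recruitment to APJ as agonist activity, luminescent signal · Benchmarks – DMSO vs Apelin-13 10 nM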
EBI2 antag: blocks human EBI2 receptor beta-arrestin signaling | hit rate 0.81% among 360,000 | EBI2 beta-arrestin recruitment, luminescence, 7a,25-OHC stimulated | P32249 | inhibition, % at 5 µM; in the data active = inhibition above about 38%;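 note: enzyme fragment complementation signal reports receptor beta-arrestin coupling in cells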
APJ antagonist: blocks the human apelin receptor APJ | P35414 | CHO-K1 APJ beta-arrestin complementation, luminescence | inhibition, % at 20 µM | hit rate 0.32% among 330,000 | AID 2521;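 active = inhibition above about 40% at 20 µM, limit read from the data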;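 note: cells challenged with 10 nM apelin-13 agonist together with compound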
CXCR6 inh: blocks human CXCR6 beta-arrestin recruitment; inhibition, % at 20 µM; O00574; CHO-K1 PathHunter CXCR6 beta-arrestin, luminescence; hit rate 0.36% among 360,000; in the data active = inhibition above about 34%, passing the limit was not always enough;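 note: antagonist mode with CXCL16 agonist at 10 nM final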
Target sequence (O00574 whole entry, looked up): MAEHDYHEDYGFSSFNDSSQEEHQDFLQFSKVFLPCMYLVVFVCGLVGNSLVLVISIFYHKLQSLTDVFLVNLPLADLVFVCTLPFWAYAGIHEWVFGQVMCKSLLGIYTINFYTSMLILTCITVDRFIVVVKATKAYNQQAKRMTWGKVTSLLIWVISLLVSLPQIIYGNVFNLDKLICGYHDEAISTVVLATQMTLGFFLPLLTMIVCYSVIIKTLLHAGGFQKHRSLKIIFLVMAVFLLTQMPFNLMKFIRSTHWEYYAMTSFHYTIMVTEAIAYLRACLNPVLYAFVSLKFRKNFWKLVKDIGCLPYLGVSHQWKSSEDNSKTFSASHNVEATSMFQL
Each line names hits and unclear results; the compound was inactive in the other large screens. Only some compounds are listed: those with a hit (about 1.5% of all), similar ones and a draw of the others.

CC1=NN(C(=O)c2ccc(Cl)cc2)C(O)(c2ccccc2)C1 (stereo unspecified)	CCR6 antag 55.0
Cc1cc(C(=O)N2CCC2(C)C(=O)O)c(C)o1 (stereo unspecified)	none (no result: CCR6 antag, APJ agonist, APJ antagonist)
Cc1c([N+](=O)[O-])cc(N2C(=O)C=CC2=O)cc1[N+](=O)[O-]	CXCR6 inh 52 (no result: CCR6 antag, APJ agonist, APJ antagonist)
COCCCN1C(=O)C(CC(=O)NCC2CCCCC2)CC(C(=O)N2CCOCC2)=C1C (stereo unspecified)	none (no result: CCR6 antag, APJ agonist, APJ antagonist)
Cc1c(C(=O)NC(=S)Nc2ccc(NC(=O)c3cccs3)cc2)cccc1[N+](=O)[O-]	CCR6 antag 58
CCc1ccc(S(=O)(=O)/N=C2\C=C(Nc3ccc(O)cc3)C(=O)c3ccccc32)cc1	CCR6 antag 57, CXCR6 inh 41
CCC1(CC)Cc2ccccc2-c2nc(NN)[nH]c(=O)c21	CCR6 antag 50
CCCN1CCN(C(=O)c2cc3c(s2)-c2ccccc2OC3)CC1	EBI2 antag 88
CC(C)(C)OC(=O)N[C@@H](Cc1ccccc1)c1nnc(S(=O)(=O)Cc2cccc(F)c2)o1	CCR6 antag 69 (no result: EBI2 antag, CXCR6 inh)
CCCCC1C(=O)N(c2ccccc2)N(c2ccc(O)cc2)C1=O (stereo unspecified)	CCR6 antag 57, CXCR6 inh 43
COc1cccc(NC(=S)NC(=O)c2cncc(Br)c2)c1	none
CC(C)C(=O)N(c1cc2sc(=O)oc2c2ccccc12)S(=O)(=O)c1cccs1	EBI2 antag 49
Cc1c(Cl)cc(-n2cnnn2)cc1[N+](=O)[O-]	none
Cc1cc(Cl)ccc1N=c1ssnc1Cl	EBI2 antag 38.4
O=C(OCC(=O)N1N=C(c2ccc(Cl)cc2)CC1c1ccco1)c1cncc(Br)c1 (stereo unspecified)	none
O=C(/C=C/c1ccccc1)c1cc(Br)ccc(=O)c1O	CCR6 antag 59.2
Cc1cccc2c1N(CCOc1ccc(C(C)(C)C)cc1)C(=O)C2=O	none
CCCCN1C(=O)C(=Nc2cccc3cnccc23)c2ccccc21	CCR6 antag 56.5
O=C(NCC(O)c1nc2ccccc2[nH]1)c1cc2ccccc2[nH]1 (stereo unspecified)	none (no result: CCR6 antag, APJ agonist, APJ antagonist)
COc1cc(/C=C/c2cc(OC(C)=O)c3ccccc3n2)c(OC(C)=O)c([N+](=O)[O-])c1	CCR6 antag 63.0
Cc1nccn1-c1ccc(NC(=O)[C@H]2O[C@@H](n3ccc(N)nc3=O)[C@H](O)[C@@H]2O)cc1	none (no result: CCR6 antag, APJ agonist, APJ antagonist)
COc1ccccc1N(CC(=O)Nc1cccc(C(F)(F)F)c1)S(C)(=O)=O	none
CCOC(=O)C1=C(CCc2ccccc2)NC(=O)NC1c1ccc(C#N)cc1 (stereo unspecified)	none
C[C@@H](NC(=O)C1(c2ccccc2)CCN(C(=O)OC(C)(C)C)CC1)C(=O)N[C@@H](C(=O)O)c1ccccc1	none
COc1cc(/C=C(\C#N)c2nc3ccc(C)cc3[nH]2)cc([N+](=O)[O-])c1O	CCR6 antag 51 (no result: APJ agonist, APJ antagonist)
C#CCN(C[C@@H]1[C@@H](OC(=O)NCc2ccccc2F)[C@@H](OC(=O)NCc2ccccc2F)Cn2c(=O)ccc(=O)n21)S(=O)(=O)c1ccc(C)cc1	EBI2 antag 55 (no result: CCR6 antag, APJ agonist, APJ antagonist)
O=C(O)COc1ccccc1/C=C1\C(=O)Nc2ccc(Br)cc21	none
Cc1ccc(C(=O)COC(=O)CCC(=O)Nc2cccc(Cl)c2)cc1[N+](=O)[O-]	CCR6 antag 53
COc1ccc(C(=O)C2CCN(C(=O)c3ccc(F)cc3)CC2)cc1	none
O=C(N/N=C/c1ccccc1O)c1cccc(C(F)(F)F)c1	EBI2 antag 59
Cc1c(N=NC2=C(O)CC(C)(C)CC2=O)c(=O)n(-c2ccccc2)n1C	CXCR6 inh 61 (no result: CCR6 antag)
Cn1c(C(=O)N2CCN(c3ccc(Cl)cc3)CC2)cc2c(=O)[nH]c3ccccc3c21	EBI2 antag 83.1
CCCCNC(=O)C(NC(=O)c1cccnc1OC)C(=O)c1ccccc1 (stereo unspecified)	none (no result: CCR6 antag, APJ agonist, APJ antagonist, CXCR6 inh)
COc1ccc(C(=O)NNC(=S)NC(=O)C(C)(C)C)cc1	CCR6 antag 62
CCn1c(COc2ccccc2)nnc1SCC(=O)NC1CC1	none
Cc1ccccc1NC(=S)NC(=O)c1cncc(Br)c1	none
O=C(Nc1ccc(NC(=O)c2ccccc2F)cn1)c1ccco1	none
N#C/C(=C(/O)CCl)c1nc2ccccc2[nH]1	APJ antagonist 53
CC1(C)OC2OC3C(CNCCO)OC(c4ccccc4)OC3C2O1 (stereo unspecified)	none (no result: APJ agonist, APJ antagonist)
O=c1c(Br)ccc(Br)cc1Br	CCR6 antag 111, CXCR6 inh 95 (no result: APJ agonist, APJ antagonist)
Cc1ccc(N=C2C(=O)Nc3ccc(C)c(Br)c32)cc1	CCR6 antag 99
COc1cc(C(=O)N2CCN(CC(O)COc3ccccc3)CC2)cc(OC)c1OC (stereo unspecified)	none
CCc1ccc(C(=O)NNC(=O)c2ccc(=O)n(C)n2)cc1	none
CCC(=O)NC(=S)NNC(=O)c1ccc(OC)cc1	none
O=C1C=CC(=O)N1c1ccc(-c2nc3ccccc3o2)cc1	CXCR6 inh 60.5 (no result: CCR6 antag, APJ agonist, APJ antagonist)
Cn1cc([N+](=O)[O-])c(C(=O)NC2CCCC2)n1	none
CNc1c(C(=O)O)ccc2c1C(=O)c1ccccc1C2=O	CCR6 antag 53
CN(C)c1ccc(N=Nc2ccccc2C(=O)OCC(=O)NCC2CCCCC2)cc1	CCR6 antag 54
CN1CCN(c2ccccc2NC(=O)c2ccc(-c3cccc(Cl)c3)o2)CC1	CCR6 antag 55
Cc1cc2oc(=O)cc(CN3CCN(c4ccccc4)CC3)c2cc1Cl	none (no result: CCR6 antag, APJ agonist, APJ antagonist)
C/C(COc1ccccc1)=N\NC(=O)c1nnn(-c2nonc2N)c1CSc1ccc(C)cc1	none (no result: CCR6 antag, APJ agonist, APJ antagonist)
CN1CCN(c2ccccc2NC(=O)c2ccc(Br)o2)CC1	none
COc1cccc(/C=N/Nc2nc(Nc3ccccc3)nc(-n3nc(C)cc3C)n2)c1O	CCR6 antag 67, EBI2 antag 66, CXCR6 inh 57
Cc1nc(N)c2c(Cc3cccc4ccccc34)nn(C(C)(C)C)c2n1	none
N#Cc1ccc(-c2cccnc2)nc1SCC(=O)c1ccccc1	EBI2 antag 40
O=C(N/C(=C/c1ccc(Cl)cc1)c1nc2ccccc2[nH]1)c1ccco1	none
O=C1c2ccccc2-c2nnc(-c3ccc(F)cc3)cc21	EBI2 antag 48
COc1ccc2sc(-c3ccccc3OC)c(-c3ccc(SC)cc3)c2c1	none (no result: CCR6 antag, APJ agonist, APJ antagonist)
COC(=O)c1cc(NC(=O)c2cc3ccccc3o2)cc(C(=O)OC)c1	none
CCCCCCCC/C=C\CCCCCCCC(=O)O	none

Source: PubChem
